For series [1], the target named is T1, C-C chemokine receptor type 4 (Homo sapiens, UniProt P51679).
T1 sequence (P51679 whole entry): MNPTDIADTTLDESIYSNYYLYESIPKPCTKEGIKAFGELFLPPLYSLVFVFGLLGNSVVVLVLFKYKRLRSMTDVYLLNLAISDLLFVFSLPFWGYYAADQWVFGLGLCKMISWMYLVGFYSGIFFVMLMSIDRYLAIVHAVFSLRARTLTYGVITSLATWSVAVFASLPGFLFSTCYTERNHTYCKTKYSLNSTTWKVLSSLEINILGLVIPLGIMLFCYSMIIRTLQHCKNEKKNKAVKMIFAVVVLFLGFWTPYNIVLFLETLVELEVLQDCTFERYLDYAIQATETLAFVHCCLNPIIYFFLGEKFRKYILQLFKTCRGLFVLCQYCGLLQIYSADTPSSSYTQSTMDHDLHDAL
The series is described as follows: Antagonist activity at human CCR4 receptor expressed in mouse B300-19 cells by [35S]GTPgammaS binding assay. It counts as functional, cell-based. Summed up:
(§1)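 Membranes from human CCR4-expressing B300-19 cells (1 µg protein/well) with 150 pM [35S]GTPγS, 2 µM GDP, 3 nM MDC (CCL22), WGA SPA beads, test compound in 20 mM Hepes-NaOH pH 7.05, 100 mM NaCl, 5 mM MgCl2, 0.2% BSA; 1.5 h, 25 °C. Percent inhibition against no-compound and no-CCL22 controls. Duplicate, four concentrations, usually two determinations averaged. IC50 by non-linear fitting.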

The nature of series [2]: Cytotoxicity against CCR4 expressing mouse B300-19 cells at 3 uM after 12 hrs by alamar blue assay. It counts as cell-based. As to conditions: b300-19, 12 h. The method, boiled down:
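CCR4-expressing B300-19 cells (5×10^4/well) in RPMI 1640 with 10% FBS, 2-mercaptoethanol and antibiotics, 37 °C, 5% CO2, exposed to 0.3–10 µM compound for 12 h, then Alamar Blue for 4 h; fluorescence read at excitation 570 and emission 600 nm. Viability relative to untreated wells; minimum cytotoxic dose is the concentration lowering viability below 70%.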

Series [3] has as its target T2, C-C chemokine receptor type 4 (Homo sapiens) (UniProt P51679).
T2 sequence (whole entry): T1 sequence (P51679 whole entry)
The series is described as follows: Antagonist activity at human CCR4 receptor expressed in mouse B300-19 cells assessed as CCL22-induced chemotaxis by bioluminescent assay. It counts as functional, cell-based. The method, boiled down: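 Stably transfected B300-19 cells (human CCR4 cDNA, G418 selection) at 5×10^6 cells/mL in RPMI 1640 with 0.1% BSA, pretreated with test compound; placed over 3 nM human CCL22 in 5-µm-pore polycarbonate filter chambers, 3 h, 37 °C, 5% CO2. Migrated cells quantified by ATP bioluminescence. Controls without compound or without CCL22. Triplicate, four concentrations. IC50 by non-linear curve fitting.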

Series [4] addresses T3, C-C chemokine receptor type 4 (Mus musculus) (UniProt P51680).
T3 sequence (whole entry): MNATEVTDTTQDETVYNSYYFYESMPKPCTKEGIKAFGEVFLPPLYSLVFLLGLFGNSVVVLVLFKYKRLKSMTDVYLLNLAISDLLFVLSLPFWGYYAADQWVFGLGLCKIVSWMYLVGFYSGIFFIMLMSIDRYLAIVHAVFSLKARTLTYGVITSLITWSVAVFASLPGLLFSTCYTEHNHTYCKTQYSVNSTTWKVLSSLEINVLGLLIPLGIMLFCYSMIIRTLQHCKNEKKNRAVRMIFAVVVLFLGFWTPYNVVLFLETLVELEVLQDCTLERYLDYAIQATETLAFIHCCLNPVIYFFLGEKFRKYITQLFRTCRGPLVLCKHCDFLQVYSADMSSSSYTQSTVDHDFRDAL
The experiment in a line: Antagonist activity at mouse CCR4 receptor expressed in mouse B300-19 cells assessed as CCL22-induced chemotaxis by bioluminescent assay. The format is functional, cell-based. The method, boiled down:
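Chemotaxis of B300-19 stable transformants carrying mouse CCR4 cDNA, suspended at 5×10^6 cells/mL in RPMI 1640 plus 0.1% BSA with test compound; 1 nM mouse CCL22 in lower wells, 5-µm pore filters, 3 h at 37 °C, 5% CO2. Migrated cells counted by ATP bioluminescence. Triplicate at four concentrations. IC50 from non-linear curve fit.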

Series [5] has as its target T2, C-C chemokine receptor type 4 (Homo sapiens). The experiment in a line: Displacement of [125I]CCl22 from human CCR4 receptor expressed in mouse B300-19 cells at 1 uM by SPA. The format is cell-based. Summed up: (§2)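 SPA on whole human CCR4-expressing B300-19 cells (2×10^5/well) with 25 pM [125I]CCL22 and WGA SPA beads, test compound, in 50 mM Hepes pH 7.4, 5 mM MgCl2, 1 mM CaCl2, 0.1% BSA; 2 h, 25 °C. Nonspecific binding defined with 10 nM unlabeled CCL22. Duplicate, four concentrations, usually two determinations averaged. IC50 by non-linear curve fitting.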

For series [6] the target is unchanged. The series is described as follows: Antagonist activity at human CCR4 receptor expressed in mouse B300-19 cells at 1 uM by [35S]GTPgammaS binding assay. It counts as functional, cell-based. The method, boiled down: as §1
The target in series [7] is T1, C-C chemokine receptor type 4. The series is described as follows: Displacement of [125I]CCl22 from human CCR4 receptor expressed in mouse B300-19 cells by SPA. The format is cell-based. The method, boiled down: as §2

pIC50: −log10 of the molar value.

As to `COc1cc2nc(N3CCC(N4CCCC4)CC3)nc(NC3CCCCCC3)c2cc1OC`, the pIC50 in series [1] is 7.72; in series [7], 7.15. The Activity result is “Toxic” in series [2], 0.2 µM in series [3] and 0.13 µM in series [4]. For the same molecule, the figures for the inhibition in series [5] and in series [6] were 100% and 93%, respectively.

The record behind these values is ChEMBL document CHEMBL1157487, “Discovery of potent CCR4 antagonists: Synthesis and structure-activity relationship study of 2,4-diaminoquinazolines” (Bioorg Med Chem, 2008).
